As a reminder, the solubility (kinetic) is the concentration staying in solution when a stock, usually in DMSO, is diluted into the medium. By half-life is commonly meant how long it takes for the measured level to halve. The Papp is the rate of passage across a membrane or cell layer, normalised by area and donor concentration. Read a high Papp as fast passage.

SMILES strings stand for the structures. Values joined by “and” are separate entries in the source; they are usually repeats but may differ in a detail not shown here. Equal values may be shown once.

The values below come from ChEMBL document CHEMBL5154945, “Discovery and Optimization of Pyrrolopyrimidine Derivatives as Selective Disruptors of the Perinucleolar Compartment, a Marker of Tumor Progression toward Metastasis” (J Med Chem, 2022).

The subject of data set [1] is PC-3M. Briefly: Anticancer activity in human PC-3M cells expressing PTB/GFP fusion protein assessed as perinucleolar compartment disassembly and measured after 24 hrs by Hoechst 33342 staining based microscopic method. Type of data set: functional, cell-based. In short, it runs like this: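 Imaged by high-content microscopy. Nuclei with PNC spots ≥3 and >0 scored positive. PNC prevalence % = PNC-positive nuclei/total nuclei ×100, normalized to DMSO (0% activity) and 0% PNC (−100%). IC50 from concentration-response.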

The nature of data set [2]: Microsomal stability in CD1 mouse liver microsomes assessed as half life measured upto 60 mins in presence of NADPH by LC-MS analysis. To be noted: for t1/2: mouse, microsomes, 1 h; for half-life at 1 h: CD1, mouse, liver microsomes. For orientation: Liver microsomes are a subcellular fraction often used to study metabolism.
The nature of data set [3]: Permeability of the compound at pH 7.4 incubated for 30 mins by UV plate reader based PAMPA assay. To be noted: for permeability: pampa, pH 7.4, 0.5 h; for Papp at 0.5 h: PAMPA, pH 7.4. A general note: PAMPA measures passive passage across an artificial lipid membrane.
Data set [4] is described as follows: Kinetic solubility of compound.
Data set [5] is described as follows: Cytotoxicity against human PC-3M cells expressing PTB/GFP fusion protein assessed as reduction in ATP level and measured after 24 to 48 hrs by ATPlite luminescence assay. The format is toxicity, cell-based. A general note: ATP-based viability assays read luminescence as a measure of living cells.
A short description of data set [6]: in vitro. To be noted: human, PC-3M cells expressing PTB/GFP fusion protein.

Turning to `N=c1c2c(-c3ccccc3)c(-c3ccccc3)n(Cc3ccccc3)c2ncn1C1CCOCC1`, the IC50 was 0.32 µM in data set [1] (read-out: IC50) and 0.316 µM in data set [1] (read-out: pIC50 (converted)). In data set [2], the t1/2 is 29.6 min. Also, the permeability in data set [3] is listed as > 1000 10^-6 cm/s. For the same compound, in data set [4], the solubility (kinetic) is 18 µM and 8.3 µg/mL.

On to `COc1cccc2c1C(=O)c1c(O)c3c(c(O)c1C2=O)C[C@@](O)(C(=O)CO)C[C@@H]3O[C@H]1C[C@H](N)[C@H](O)[C@H](C)O1` [DOXORUBICIN], for which the IC50 in data set [1] (read-out: IC50) is 0.86 µM; in data set [5] it was 0.66 µM.

In the case of `N=c1c2c(-c3ccccc3)c(-c3ccccc3)n(CCc3ccccc3)c2ncn1[C@H]1CC[C@H](O)CC1`, the IC50 in data set [1] (read-out: pIC50 (converted)) is 0.339 µM. In addition, the half-life at 1 h in data set [2] was 120 min. Also, the permeability in data set [3] is on record as > 1000 10^-6 cm/s. The kinetic solubility in data set [4] is > 132 µM and > 65 µg/mL.

With `Cc1c(C)n(Cc2ccccc2)c2ncn(C3CCOCC3)c(=N)c12`, the IC50 in data set [1] (read-out: IC50) was > 20 µM. Further, the t1/2 in data set [2] amounted to 26.9 min. Also, in data set [3], the permeability is listed as 1683.3 10^-6 cm/s.

Consider `COc1ccc(Cn2c(-c3ccccc3)c(-c3ccccc3)c3c(=N)n(CC4CCCO4)cnc32)cc1` (configuration not stated), for which the IC50 in data set [1] (read-out: pIC50 (converted)) is 8.51 µM. Further, the t1/2 in data set [2] turned out to be 9.4 min. Further, the permeability in data set [3] is > 1000 10^-6 cm/s.

In the case of `CN(C)CCCn1cnc2c(c(-c3ccccc3)c(-c3ccccc3)n2CCc2ccccc2)c1=N`, the IC50 in data set [1] (read-out: IC50) stood at 12.6 µM. Moreover, the t1/2 in data set [2] worked out at 77.9 min. Besides, the permeability in data set [3] was 294.4 10^-6 cm/s.

With `N=c1c2c(-c3ccccc3)c(-c3ccccc3)n(CCc3ccccc3)c2ncn1CC1CCOCC1`, in data set [1] (read-out: IC50), the IC50 is 10 µM. The t1/2 in data set [2] is given as 7.3 min. The permeability in data set [3] is on record as 1229.2 10^-6 cm/s.

Regarding `COc1ccc(Cn2c(-c3ccccc3)c(-c3ccccc3)c3c(=N)n(CC4CCOCC4)cnc32)cc1`, in data set [1] (read-out: pIC50 (converted)), the IC50 was 9.33 µM. Besides, in data set [2], the t1/2 was found to be 13 min. The permeability in data set [3] is on record as 1266.09 10^-6 cm/s.

With `N=c1c2c(-c3ccccc3)c(-c3ccccc3)n(Cc3ccccc3)c2ncn1C[C@@H]1CCCC[C@H]1CO` (relative stereo), the IC50 in data set [1] (read-out: pIC50 (converted)) was 0.933 µM. The t1/2 in data set [2] turned out to be 17.4 min. In addition, in data set [3], the permeability is on record as > 1000 10^-6 cm/s.

Regarding `COc1ccc(Cn2c(-c3ccccc3)c(-c3ccccc3)c3c(=N)n([C@H]4CC[C@H](O)CC4)cnc32)cc1`, in data set [1] (read-out: pIC50 (converted)), the IC50 is 0.158 µM. For the same compound, in data set [2], the half-life at 1 h is 120 min. In data set [3], the permeability is > 1000 10^-6 cm/s.

As to `N#Cc1c(-c2ccccc2)c(-c2ccccc2)n(Cc2ccccc2)c1N`, in data set [1] (read-out: IC50), the IC50 is > 20 µM. The t1/2 in data set [2] turned out to be 13.3 min. The permeability in data set [3] was 62 10^-6 cm/s.

Regarding `N=c1c2c(-c3ccccc3)c(-c3ccccc3)n(Cc3ccccc3)c2ncn1CCCCO`, the IC50 in data set [1] (read-out: pIC50 (converted)) is 4.27 µM. In addition, the t1/2 in data set [2] came out at 7.7 min. Also, the permeability in data set [3] is listed as > 1000 10^-6 cm/s.

For the compound `COc1ccc(CCn2cnc3c(c(-c4ccccc4)c(-c4ccccc4)n3Cc3ccccc3)c2=N)cc1OC`, the IC50 in data set [1] (read-out: IC50) and in data set [1] (read-out: pIC50 (converted)) was 25.1 µM throughout. For the same compound, the t1/2 in data set [2] was found to be 12.1 min. In data set [3], the permeability was 1196.9 10^-6 cm/s.

Take `N=c1c2c(-c3ccccc3)c(-c3ccccc3)n(CCc3ccccc3)c2ncn1CC1CCOC1` (configuration not stated): the IC50 in data set [1] (read-out: pIC50 (converted)) was 10.7 µM. In data set [2], the t1/2 was found to be 6.9 min. In data set [3], the permeability was > 1000 10^-6 cm/s.

`COc1ccc(Cn2c(-c3ccccc3)c(-c3ccccc3)c3c(=N)n(CCO)cnc32)cc1`: the IC50 in data set [1] (read-out: IC50) was 2.83 µM; in data set [1] (read-out: pIC50 (converted)) it was 2.82 µM. The half-life at 1 h in data set [2] worked out at 31.1 min. For the same compound, in data set [3], the Papp at 0.5 h is > 1000 ×10⁻⁶ cm/s.

In the case of `N=c1c2c(-c3ccccc3)c(-c3ccccc3)n(Cc3ccccc3)c2ncn1C1CCC(=O)CC1`, the IC50 in data set [1] (read-out: pIC50 (converted)) was 0.302 µM. Moreover, the t1/2 in data set [2] was found to be 38.2 min. In addition, the permeability in data set [3] is reported as > 1000 10^-6 cm/s. Besides, in data set [4], the kinetic solubility is 75 µM and 36 µg/mL.

`COCCn1cnc2c(c(-c3ccccc3)c(-c3ccccc3)n2Cc2ccccc2)c1=N`: in data set [1] (read-out: pIC50 (converted)), the IC50 was 9.33 µM. Further, the t1/2 in data set [2] was determined as 9.5 min. Besides, the permeability in data set [3] is > 1000 10^-6 cm/s.

Consider `N=c1c2c(-c3ccccc3)c(-c3ccccc3)n(Cc3ccc(OC(F)(F)F)cc3)c2ncn1[C@H]1CC[C@H](O)CC1`, for which the IC50 in data set [1] (read-out: pIC50 (converted)) was 0.631 µM. In addition, the half-life at 1 h in data set [2] worked out at 120 min. In addition, in data set [3], the permeability is 1246.89 10^-6 cm/s.

As for `COc1ccc(Cn2c(-c3ccccc3)c(-c3ccccc3)c3c(=N)n(CCCO)cnc32)cc1`, the IC50 in data set [1] (read-out: pIC50 (converted)) is 2.14 µM. For the same compound, the t1/2 in data set [2] came to 19.9 min. Besides, the permeability in data set [3] was > 1000 10^-6 cm/s.

For the compound `CC[C@@]1(O)C(=O)OCc2c1cc1n(c2=O)Cc2cc3ccccc3nc2-1` [CAMPTOTHECIN], the values for the IC50 in data set [1] (read-out: IC50) and in data set [5] were 0.19 µM and 0.48 µM, respectively. Also, in data set [6], the selectivity ratio is 2.5.

`N=c1c2c(-c3ccccc3)c(-c3ccccc3)n(Cc3ccc(OC(F)(F)F)cc3)c2ncn1C1CCOCC1`: in data set [1] (read-out: pIC50 (converted)), the IC50 was 0.955 µM. Besides, in data set [2], the t1/2 turned out to be 72 min. In data set [3], the permeability is > 1000 10^-6 cm/s.

With `N=c1c2c(-c3ccccc3)c(-c3ccccc3)n(Cc3ccccc3)c2ncn1CCNc1ccncc1`, the IC50 in data set [1] (read-out: pIC50 (converted)) is 6.61 µM. The t1/2 in data set [2] was found to be 29.9 min. In addition, the permeability in data set [3] is recorded as 445.1 10^-6 cm/s.

`N=c1c2c(-c3ccccc3)c(-c3ccccc3)n(Cc3ccccc3)c2ncn1CC1CCOC1` (configuration not stated): the IC50 in data set [1] (read-out: pIC50 (converted)) is 10.7 µM. In data set [2], the t1/2 worked out at 5.3 min. Besides, in data set [3], the permeability was > 1000 10^-6 cm/s.

Take `N=c1c2c(-c3ccccc3)c(-c3ccccc3)n(CC3CC3)c2ncn1CC1CCOCC1`: the IC50 in data set [1] (read-out: pIC50 (converted)) was 33.9 µM. Also, the t1/2 in data set [2] is reported as 16.3 min. The permeability in data set [3] is given as > 1000 10^-6 cm/s.

As to `N=c1c2c(-c3ccccc3)c(-c3ccccc3)n(Cc3ccccc3)c2ncn1CC1COC1`, the IC50 in data set [1] (read-out: IC50) was > 20 µM. Moreover, the half-life at 1 h in data set [2] is 113 min. The compound further displayed a Papp at 0.5 h in data set [3] of 7.2 ×10⁻⁶ cm/s.

With `CN(C)CCCn1cnc2c(c(-c3ccccc3)c(-c3ccccc3)n2Cc2ccccc2)c1=N`, the IC50 in data set [1] (read-out: IC50) and in data set [1] (read-out: pIC50 (converted)) was 12.6 µM in each case. In addition, in data set [2], the half-life at 1 h turned out to be 120 min. In data set [3], this compound had an apparent permeability (Papp) at 0.5 h of 320 ×10⁻⁶ cm/s.

With `N=c1c2c(-c3ccccc3)c(-c3ccccc3)n(Cc3ccccc3)c2ncn1CCCCCO`, the IC50 in data set [1] (read-out: pIC50 (converted)) was 3.16 µM. The t1/2 in data set [2] is 9 min. Besides, the permeability in data set [3] is listed as > 1000 10^-6 cm/s.

On to `N=c1c2c(-c3ccccc3)c(-c3ccccc3)n(CCc3ccccc3)c2ncn1CC1CCCO1` (configuration not stated), for which, in data set [1] (read-out: pIC50 (converted)), the IC50 was 7.94 µM. Moreover, in data set [2], the t1/2 was 8.4 min. In addition, the permeability in data set [3] was > 1000 10^-6 cm/s.

`Cc1c(C)n(Cc2ccccc2)c2ncn([C@H]3CC[C@H](O)CC3)c(=N)c12`: in data set [1] (read-out: IC50), the IC50 is > 20 µM. Moreover, in data set [2], the half-life at 1 h is 120 min. For the same compound, the permeability in data set [3] is < 1 10^-6 cm/s.

As to `N=c1c2c(-c3ccccc3)c(-c3ccccc3)n(CCc3ccccc3)c2ncn1CCCCO`, the IC50 in data set [1] (read-out: IC50) and in data set [1] (read-out: pIC50 (converted)) was 4.47 µM throughout. Also, the half-life at 1 h in data set [2] stood at 6.6 min. The Papp at 0.5 h in data set [3] is > 1000 ×10⁻⁶ cm/s.
